# Results reported in PubChem BioAssay.
# Activity calls are given as the source filed them.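 The calls were made as follows: active = duplicate-averaged activation above buffer control mean plus 5 SD of those controls; inactive = the rest.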
# Test: thallium flux activation in parental CHO cells, counter-screen for KCNQ1 potentiator project (AID 493006);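 as to activation: fluorescence ratio of max minus min over baseline after K+ and Tl+ depolarization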
# Settings: parental CHO-K1 cells, FluxOR thallium flux, at 10 µM; hits give high values
# Procedure, shortened: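 Assay system: parental CHO-K1 cells lacking KCNQ1, loaded with FluxOR thallium dye; timing: dye 90 min RT, compound 20 min RT; signal: kinetic thallium-flux fluorescence; repeats: duplicate wells per compound, percent values averaged; benchmarks: buffer and R-L3 controls; reagent: Potassium/thallium depolarization pulse; read-out: fluorescence change ratio scaled 0% buffer, 100% R-L3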
SMILES,outcome,activation
O=C(c1ccc(-c2ccccc2)cc1)C1CCCN(Cc2ccn[nH]2)C1 (centres undefined),inactive,
CCOC(=O)C1C(=O)NC2(C)CC1c1cc(OC)ccc1O2 (centres undefined),inactive,
CN1CC(C(=O)c2ccccc2)C(c2ccccc2)C1 (centres undefined),inactive,
O=c1c(C=NCCN2CCNCC2)c(O)n(C2CCCCC2)c(=O)n1C1CCCCC1,inactive,
CNc1ccc2oc(C[C@H]3O[C@@]4(CC[C@H]3C)O[C@H]([C@H](C)C(=O)c3ccc[nH]3)[C@H](C)C[C@H]4C)nc2c1C(=O)O,,144% (active)
CCOP1(=S)Oc2cc3c(cc2C(C(=O)OC)(C(F)(F)F)O1)OCO3 (centres undefined),inactive,
COc1ccccc1N(CC(=O)NC1CCCC1)C(=O)c1cnn(C(C)C)c1,inactive,
CC1(C)C[C@H]2C=C(C=O)[C@]3(C=O)C[C@]3(C)[C@H]2C1,inactive,
COc1ccc2c(c1)/C(=C/c1cnc[nH]1)C(=O)N2,inactive,
O=[N+]([O-])c1ccc(N2CCOCC2)c2ccncc12,inactive,
CCOP(=S)(OCC)c1ccc(N(C)C)cc1,inactive,
N#CCCn1cc(C(=O)Nc2ccccc2Cl)c(-c2ccc(F)cc2)n1,inactive,
C=C(C)[C@@]12OC3(c4ccccc4)O[C@@H]1C1[C@@H]4O[C@]4(CO)[C@@H](O)[C@]4(O)C(=O)C(C)=C[C@H]4[C@@]1(O3)[C@H](C)[C@H]2OC(=O)/C=C/C=C/c1ccccc1 (some centres undefined),inactive,
N#Cc1c(N2CCNCC2)nc(-c2ccco2)c2c1CCCC2,inactive,
Cc1c(Cl)cccc1NC(=S)N1CC2CC(C1)c1cccc(=O)n1C2 (centres undefined),inactive,
CCN(CC)C(=O)c1ccc(NC(=O)CSc2nnnn2-c2cc(OC)ccc2OC)cc1,inactive,
O=C(O)c1cccc2c1NC(c1cccc([N+](=O)[O-])c1)C1CC(Sc3ccccc3[N+](=O)[O-])C(Cl)C21 (centres undefined),inactive,
Cc1nc2ccccc2c(=O)n1/N=C/c1cc(Br)cc(Br)c1O,inactive,
C/C=C(\C)C(=O)N[C@@H](c1ccccc1)[C@@H](O)C(=O)O[C@H]1C[C@@]2(O)[C@@H](OC(=O)c3ccccc3)C3[C@](C)(C(=O)[C@H](OC(C)=O)C(=C1C)C2(C)C)[C@@H](O)C[C@H]1OC[C@@]31OC(C)=O (some centres undefined),inactive,
CN1CCC(c2c[nH]c3ccccc23)C1 (centres undefined),inactive,
O=[N+]([O-])c1cccc(C2N3CCCN23)c1 (centres undefined),inactive,
CC1=CC2/C=C(\C)CCC(O)C(O)/C=C/C(=O)C23C(=O)NC(CC(C)C)C3C1C (centres undefined),inactive,
CNC(=O)NC(O)C(Cl)(Cl)Cl (centres undefined),inactive,
CCOc1cc(CNCCc2c[nH]c3ccccc23)cc(Cl)c1OCC,inactive,
